Test results taken from ChEMBL document CHEMBL1152903, “Synthesis and activity of N-oxalylglycine and its derivatives as Jumonji C-domain-containing histone lysine demethylase inhibitors” (Bioorg Med Chem Lett, 2009).
Calls of active or inactive are those of the source. The rule behind the calls is not given here.

Experiments:
[1] = biological target: T1, Lysine-specific demethylase 4C (Homo sapiens) (UniProt Q9H3R0); assay: Inhibition of JMJD2C-mediated H3K9 demethylation activity at 1 mM
T1 sequence (whole entry): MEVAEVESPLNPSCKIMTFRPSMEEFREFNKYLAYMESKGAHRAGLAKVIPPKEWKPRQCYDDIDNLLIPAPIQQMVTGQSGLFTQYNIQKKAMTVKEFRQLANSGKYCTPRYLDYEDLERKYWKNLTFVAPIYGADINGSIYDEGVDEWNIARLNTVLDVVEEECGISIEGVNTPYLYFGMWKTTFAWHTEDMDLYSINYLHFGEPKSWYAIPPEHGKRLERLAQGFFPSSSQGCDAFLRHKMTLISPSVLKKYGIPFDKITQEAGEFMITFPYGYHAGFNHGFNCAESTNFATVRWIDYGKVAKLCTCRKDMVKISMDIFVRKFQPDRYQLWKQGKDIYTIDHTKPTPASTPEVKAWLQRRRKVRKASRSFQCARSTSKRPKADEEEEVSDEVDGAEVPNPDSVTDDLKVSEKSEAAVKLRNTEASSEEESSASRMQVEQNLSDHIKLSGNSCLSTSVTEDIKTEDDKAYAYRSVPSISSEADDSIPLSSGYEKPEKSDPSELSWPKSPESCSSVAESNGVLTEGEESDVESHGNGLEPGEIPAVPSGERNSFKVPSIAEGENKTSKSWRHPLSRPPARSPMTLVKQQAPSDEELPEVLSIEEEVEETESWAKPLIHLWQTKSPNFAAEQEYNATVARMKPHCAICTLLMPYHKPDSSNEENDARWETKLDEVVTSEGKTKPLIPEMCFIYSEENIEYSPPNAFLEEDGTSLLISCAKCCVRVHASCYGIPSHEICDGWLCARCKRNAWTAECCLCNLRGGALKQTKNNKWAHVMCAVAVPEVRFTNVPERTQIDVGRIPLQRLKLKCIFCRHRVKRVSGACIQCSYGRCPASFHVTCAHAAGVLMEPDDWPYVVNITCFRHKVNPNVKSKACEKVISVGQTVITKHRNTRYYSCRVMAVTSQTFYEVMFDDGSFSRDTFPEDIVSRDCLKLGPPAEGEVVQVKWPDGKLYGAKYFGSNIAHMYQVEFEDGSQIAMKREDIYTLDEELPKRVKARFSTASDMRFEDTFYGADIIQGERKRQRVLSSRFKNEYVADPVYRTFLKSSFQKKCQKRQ
Summary of the method: (§1)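 GST fusions of JMJD2A (aa 2–350) or JMJD2C (aa 2–352), made in E. coli and purified on glutathione-agarose. Each was incubated with histones in 50 mM Hepes pH 7.4, 50 mM NaCl, 50 mM KCl, 2 mM ascorbate, 0.2 mM (NH₄)₂Fe(SO₄)₂ and α-ketoglutarate, with inhibitor in DMSO or DMSO alone, 1 h at 37 °C. Read-out was anti-H3K9me₃ Western blot with ECL; H4K20me₁ served as a control.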

[2] = biological target: T2, Lysine-specific demethylase 4D (Homo sapiens) (UniProt Q6B0I6); assay: Inhibition of JMJD2D-mediated H3K9 demethylation activity at 1 mM
T2 sequence (whole entry): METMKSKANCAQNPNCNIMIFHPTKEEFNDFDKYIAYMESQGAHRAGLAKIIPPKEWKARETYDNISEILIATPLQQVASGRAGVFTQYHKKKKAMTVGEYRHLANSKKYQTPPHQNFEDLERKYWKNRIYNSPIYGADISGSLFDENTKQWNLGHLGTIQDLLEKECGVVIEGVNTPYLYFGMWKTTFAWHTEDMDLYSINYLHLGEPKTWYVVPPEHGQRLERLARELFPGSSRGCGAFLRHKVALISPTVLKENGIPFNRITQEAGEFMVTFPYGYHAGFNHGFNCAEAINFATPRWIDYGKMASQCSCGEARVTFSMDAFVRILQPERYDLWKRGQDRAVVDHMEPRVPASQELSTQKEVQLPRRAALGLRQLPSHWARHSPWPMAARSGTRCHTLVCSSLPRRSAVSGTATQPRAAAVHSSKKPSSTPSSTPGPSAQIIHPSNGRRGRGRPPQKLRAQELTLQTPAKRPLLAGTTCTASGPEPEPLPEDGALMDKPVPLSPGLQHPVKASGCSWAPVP
Summary of the method: (§2)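 Full-length GST-JMJD2D, expressed in E. coli and purified on glutathione-agarose, was incubated with histones, α-ketoglutarate, 2 mM ascorbate and 0.2 mM (NH₄)₂Fe(SO₄)₂ in 50 mM Hepes pH 7.4 with 50 mM NaCl and 50 mM KCl. Inhibitor in DMSO, or DMSO alone, was present for 2 h at 37 °C. H3K9me₃ was detected by Western blot with ECL, with H4K20me₁ as a control.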

[3] = biological target: T3, Lysine-specific demethylase 4A (Homo sapiens) (UniProt O75164); assay: Inhibition of JMJD2A-mediated H3K9 demethylation activity at 1 mM; summary of the method: as §1
T3 sequence (whole entry): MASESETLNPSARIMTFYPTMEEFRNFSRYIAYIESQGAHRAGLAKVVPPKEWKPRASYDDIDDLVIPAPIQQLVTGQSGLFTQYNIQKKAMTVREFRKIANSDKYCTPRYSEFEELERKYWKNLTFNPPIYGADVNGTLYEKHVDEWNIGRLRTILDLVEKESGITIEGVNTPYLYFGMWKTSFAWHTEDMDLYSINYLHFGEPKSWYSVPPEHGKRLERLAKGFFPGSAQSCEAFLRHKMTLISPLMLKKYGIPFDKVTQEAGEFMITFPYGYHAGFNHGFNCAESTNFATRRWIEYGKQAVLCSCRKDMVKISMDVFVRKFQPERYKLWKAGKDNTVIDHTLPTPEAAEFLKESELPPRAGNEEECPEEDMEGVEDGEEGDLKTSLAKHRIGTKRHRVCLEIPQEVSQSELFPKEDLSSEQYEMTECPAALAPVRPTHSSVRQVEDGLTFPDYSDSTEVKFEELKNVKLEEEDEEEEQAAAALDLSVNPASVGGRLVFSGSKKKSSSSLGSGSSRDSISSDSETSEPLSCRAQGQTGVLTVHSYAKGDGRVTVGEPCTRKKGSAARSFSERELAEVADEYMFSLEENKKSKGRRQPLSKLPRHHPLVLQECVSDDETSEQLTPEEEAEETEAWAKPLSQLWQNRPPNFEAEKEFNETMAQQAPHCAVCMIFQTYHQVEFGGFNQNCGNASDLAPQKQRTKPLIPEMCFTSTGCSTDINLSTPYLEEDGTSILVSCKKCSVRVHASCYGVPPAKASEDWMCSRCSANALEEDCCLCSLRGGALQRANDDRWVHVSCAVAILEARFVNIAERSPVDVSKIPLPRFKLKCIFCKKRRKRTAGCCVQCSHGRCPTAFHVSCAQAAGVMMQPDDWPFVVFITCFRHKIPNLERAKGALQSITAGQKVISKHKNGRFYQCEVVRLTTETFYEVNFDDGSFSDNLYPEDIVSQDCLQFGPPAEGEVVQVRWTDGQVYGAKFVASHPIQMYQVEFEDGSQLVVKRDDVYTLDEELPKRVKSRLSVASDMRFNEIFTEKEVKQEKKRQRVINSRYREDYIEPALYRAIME

[4] = biological target: T1, Lysine-specific demethylase 4C (Homo sapiens); assay: Inhibition of JMJD2C-mediated H3K9 demethylation activity at 3 mM; summary of the method: as §1
[5] = biological target: T3, Lysine-specific demethylase 4A (Homo sapiens); assay: Inhibition of JMJD2A-mediated H3K9 demethylation activity at 3 mM; summary of the method: as §1
[6] = biological target: T2, Lysine-specific demethylase 4D (Homo sapiens); assay: Inhibition of JMJD2D-mediated H3K9 demethylation activity at 3 mM; summary of the method: as §2
[7] = biological target: Lysine-specific demethylase 4C (Homo sapiens) (UniProt Q9H3R0); assay: Inhibition of JMJD2-mediated H3K36 demethylation in human 293T cells at 2.5 mM
[8] = biological target: T1, Lysine-specific demethylase 4C (Homo sapiens); assay: Inhibition of JMJD2C-mediated H3K36 demethylation in human 293T cells at 2.5 mM; type: cell-based
Summary of the method: (§3)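 293T cells were transfected with or without Flag-JMJD2C by calcium phosphate coprecipitation; the precipitate was washed off with PBS after 12 h. Cells were grown 12 h in DMEM + 10% FCS under 10% CO₂, then for 24 h in fresh medium containing inhibitor in DMSO or 1% DMSO. Lysates were boiled in Laemmli buffer and histone methylation was assessed by Western blotting.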

[9] = biological target: T1, Lysine-specific demethylase 4C (Homo sapiens); assay: Inhibition of JMJD2C-mediated H3K9 demethylation in human 293T cells at 2.5 mM; type: cell-based; summary of the method: as §3
[10] = biological target: Lysine-specific demethylase 4C (Homo sapiens) (UniProt Q9H3R0); assay: Inhibition of JMJD2-mediated H3K9 demethylation in human 293T cells at 2.5 mM
[11] = biological target: T1, Lysine-specific demethylase 4C (Homo sapiens); assay: Inhibition of JMJD2C-mediated H3K9 demethylation in human 293T cells at […]; type: cell-based; summary of the method: as §3
[12] = biological target: T1, Lysine-specific demethylase 4C (Homo sapiens); assay: Inhibition of JMJD2C-mediated H3K36 demethylation in human 293T cells at […]; type: cell-based; summary of the method: as §3

SMILES	Histone_modification [1]	Histone_modification [2]	Histone_modification [3]	Histone_modification [4]	Histone_modification [5]	Histone_modification [6]	Histone_modification [7]	Histone_modification [8]	Histone_modification [9]	Histone_modification [10]	Histone_modification [11]	Histone_modification [12]
CN(C)c1ccc(CCCN(CC(=O)O)C(=O)C(=O)O)cc1	inactive	Active	inactive	Active-partial	Active-partial							
O=C(O)CNC(=O)C(=O)O	Active	Active	Active	Active	Active	Active						
CN(C)c1ccc(CCN(CC(=O)O)C(=O)C(=O)O)cc1	inactive	Active	inactive	Active	Active	Active						
CN(C)c1cccc(CN(CC(=O)O)C(=O)C(=O)O)c1	inactive		inactive	Active	Active	Active						
COC(=O)CNC(=O)C(=O)OC							Active	Active	Active	Active		
CN(C)c1ccc(CN(CC(=O)O)C(=O)C(=O)O)cc1	inactive	Active	inactive	Active	Active	Active						
COC(=O)CCC(=O)OC											inactive	inactive
COC(=O)CN(Cc1ccc(N(C)C)cc1)C(=O)C(=O)OC								inactive	inactive	Active		
